The values that follow come from ChEMBL document CHEMBL5346932, “Structure-activity relationships of actively FhuE transported rifabutin derivatives with potent activity against Acinetobacter baumannii” (Eur J Med Chem, 2023).

≈ marks a conversion by molar mass, not a printed value. Calls of active or inactive are those of the source. The rule behind the calls is not given here.

Broadly, the MIC is the least concentration at which growth counts as inhibited. For orientation: IC50 means the concentration needed to halve the response being measured. A high value points to a need for much substance.

The nature of data set [1]: Drug accumulation in Acinetobacter baumannii HUMC1 cultured in iron-limited RPMI medium supplemented with 10% FCS measured per 5 ml of culture medium at 0.05 uM incubated for 10 mins by LC-MS/MS analysis. Format: ADME. Put shortly: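 5 mL of suspension was dosed from DMSO stocks (0.002–5 mM) and shaken at 150 rpm for 10 min at 37 °C. Cells were pelleted, washed, and lysed (sucrose/EDTA). LC-MS/MS MRM quantitation used caffeine-normalized standard curves in spiked lysate. Reported as amount per 5 mL; n≥2 independent replicates.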

In data set [2] the test system is Acinetobacter baumannii. Kind of data set: Antibacterial activity against Acinetobacter baumannii HUMC1 harboring RpoB H535Q mutant assessed as bacterial growth inhibition incubated for 20 hrs by CLSI based microbroth dilution method. Format: functional. Put shortly:
(§1)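 Microbroth dilution per CLSI in RPMI 1640 + 10% FCS (in place of CAMHB). Compounds as 2-fold serial dilutions; inoculum 5×10^5 CFU/mL of previously described HUMC1-derived mutant strains. Incubated static at 35 °C for 20 h. MIC read visually as lowest concentration preventing visible growth.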

In data set [3] the test system is Acinetobacter baumannii. Kind of data set: Antibacterial activity against Acinetobacter baumannii HUMC1 cultured in RPMI 1640 medium supplemented with 10% FCS assessed as bacterial growth inhibition incubated for 20 hrs by CLSI based microbroth dilution method. Conditions: Acinetobacter baumannii, HUMC1, 20 h, read-out: MIC. Format: functional. The essentials: (§2)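 CLSI broth microdilution in RPMI 1640 + 10% FCS in place of CAMHB. Compounds in 2-fold dilution series; inoculum 5×10^5 CFU/mL. Plates held static at 35 °C for 20 h. MIC read visually as the lowest concentration with no visible growth. […] is the reciprocal of this MIC.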

The nature of data set [4]: Inhibition of transcription in Acinetobacter baumannii HUMC1 using pVT784 as reporter plasmid preincubated for 30 mins followed by reporter plasmid addition and measured after 60 mins by Nano-Glo luciferase assay. Format: functional. Put shortly: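 Cell-free transcription/translation used A. baumannii HUMC1 extract at 1.2 mg/mL, with extract from 2xYT+P culture after a run-off step and dialysis at pH 8.2. Compound was preincubated with extract for 30 min on ice. Reporter plasmid (0.5 nM) was then added and luminescence read after 60 min at 25 °C. Compounds were tested at 8 to 0.002 mg/L in triplicate. IC50 was fit from no-compound-normalized signal.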

Data set [5] has as its system Acinetobacter baumannii. Kind of data set: Antibacterial activity against Acinetobacter baumannii HUMC1 cultured in iron-limited RPMI medium supplemented with 10% FCS assessed as inverse MIC incubated for 20 hrs by CLSI based microbroth dilution method. The class given is functional. Put shortly: as §2
For orientation: Dilution methods test growth across graded concentrations, often in twofold steps.

Data set [6] deals with Acinetobacter baumannii. Kind of data set: Antibacterial activity against Acinetobacter baumannii HUMC1 harboring RpoB H535C mutant assessed as bacterial growth inhibition incubated for 20 hrs by CLSI based microbroth dilution method. The class given is functional. The essentials: as §1
The subject of data set [7] is Acinetobacter baumannii. Kind of data set: Antibacterial activity against Acinetobacter baumannii HUMC1 harboring FhuE deletion mutant assessed as bacterial growth inhibition incubated for 20 hrs by CLSI based microbroth dilution method. Format: functional. Put shortly:
as §1

Data set [8] has as its system Staphylococcus aureus. Kind of data set: Antibacterial activity against Staphylococcus aureus USA300 UAMS-1625 assessed as fold reduction in MIC incubated for 20 hrs by CLSI based microbroth dilution method relative to rifabutin. Format: functional. The essentials: (§3)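 CLSI broth microdilution in CAMHB against S. aureus USA300 UAMS-1625. Compounds in 2-fold dilution series; inoculum 5×10^5 CFU/mL. Incubated without shaking at 35 °C for 20 h. MIC read visually as the lowest concentration preventing visible growth. Fold changes are relative to the rifabutin MIC.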

Data set [9] concerns Acinetobacter baumannii. Kind of data set: Antibacterial activity against Acinetobacter baumannii HUMC1 harboring RpoB H535C mutant assessed as fold reduction in MIC incubated for 20 hrs by CLSI based microbroth dilution method relative to rifabutin. The class given is functional.
In data set [10] the test system is Acinetobacter baumannii. Kind of data set: Antibacterial activity against Acinetobacter baumannii HUMC1 harboring RpoB H535Q mutant assessed as fold reduction in MIC incubated for 20 hrs by CLSI based microbroth dilution method relative to rifabutin. Format: functional.
Data set [11] deals with Staphylococcus aureus. Kind of data set: Antibacterial activity against Staphylococcus aureus USA300 UAMS-1625 assessed as bacterial growth inhibition incubated for 20 hrs by CLSI based microbroth dilution method. Format: functional. Put shortly: as §3
Data set [12] concerns Staphylococcus aureus. Kind of data set: Antibacterial activity against Staphylococcus aureus USA300 UAMS-1625 assessed as fold increase in MIC incubated for 20 hrs by CLSI based microbroth dilution method relative to rifabutin. Format: functional. The essentials:
as §3

The compound `CO[C@H]1/C=C/O[C@@]2(C)Oc3c(C)c(O)c4c(c3C2=O)C2=NC3(CCN(CCC(C)(C)C)CC3)NC2=C(NC(=O)/C(C)=C\C=C\[C@H](C)[C@H](O)[C@@H](C)[C@@H](O)[C@@H](C)[C@H](OC(C)=O)[C@@H]1C)C4=O` gave a Drug uptake in data set [1] of 9.55 pmol. Also, the MIC in the data set on Acinetobacter baumannii [2] amounted to 1 µg/mL (≈ 1.14 µM); in the data set with Acinetobacter baumannii [3] it was 0.06 µg/mL (≈ 0.0686 µM); in the data set on Acinetobacter baumannii [6] it was 1 µg/mL (≈ 1.14 µM); in the data set on Acinetobacter baumannii [7] it was 0.5 µg/mL (≈ 0.571 µM). Further, in [4], the IC50 turned out to be 0.17 µg/mL (≈ 0.194 µM). The 1/MIC with Acinetobacter baumannii [5] stood at 16.67 L/mg. Besides, the “fold change (FC)” value with Staphylococcus aureus [8] amounted to 2.
In turn, `CO[C@H]1/C=C/O[C@@]2(C)Oc3c(C)c(O)c4c(c3C2=O)C2=NC3(CCN(C5CC5)CC3)NC2=C(NC(=O)/C(C)=C\C=C\[C@H](C)[C@H](O)[C@@H](C)[C@@H](O)[C@@H](C)[C@H](OC(C)=O)[C@@H]1C)C4=O` (stereo in doubt; form 1) displayed a Drug uptake in data set [1] of 24.66 pmol. Also, the MIC in the data set with Acinetobacter baumannii [2] was 0.004 µg/mL (≈ 0.00481 µM); in the data set with Acinetobacter baumannii [3], ≤ 0.002 µg/mL; in the data set on Acinetobacter baumannii [6], 0.004 µg/mL (≈ 0.00481 µM); in the data set on Acinetobacter baumannii [7], 0.5 µg/mL (≈ 0.602 µM). Moreover, the “fold change (FC)” value in the data set with Acinetobacter baumannii [9], with Acinetobacter baumannii [10] and in the data set on Staphylococcus aureus [8] was 2 throughout. In data set [4], this compound returned an IC50 of 0.12 µg/mL (≈ 0.144 µM). Besides, the 1/MIC in the data set on Acinetobacter baumannii [5] is on record as 1000 L/mg.
Turning to `CO[C@H]1/C=C/O[C@@]2(C)Oc3c(C)c(O)c4c(c3C2=O)C2=NC3(CCN(C(C)(C)C)CC3)NC2=C(NC(=O)/C(C)=C\C=C\[C@H](C)[C@H](O)[C@@H](C)[C@@H](O)[C@@H](C)[C@H](OC(C)=O)[C@@H]1C)C4=O`, the Drug uptake in data set [1] was found to be 32.73 pmol. Moreover, the MIC in the data set on Acinetobacter baumannii [3] stood at 0.002 µg/mL (≈ 0.00236 µM); in the data set with Acinetobacter baumannii [7], 0.5 µg/mL (≈ 0.59 µM). This compound registered an IC50 in [4] of 0.06 µg/mL (≈ 0.0708 µM). Also, the outcome in the data set with Staphylococcus aureus [11] was Active. Moreover, in the data set with Acinetobacter baumannii [5], the 1/MIC is given as 500 L/mg.
Turning to `CO[C@H]1/C=C/O[C@@]2(C)Oc3c(C)c(O)c4c(c3C2=O)C2=NC3(CCN(CC5CCCC5)CC3)NC2=C(NC(=O)/C(C)=C\C=C\[C@H](C)[C@H](O)[C@@H](C)[C@@H](O)[C@@H](C)[C@H](OC(C)=O)[C@@H]1C)C4=O`, the MIC in the data set on Acinetobacter baumannii [3] was found to be 0.016 µg/mL (≈ 0.0183 µM). Besides, the “fold change (FC)” value in the data set with Staphylococcus aureus [12] was 2.
In the case of `CO[C@H]1/C=C/O[C@@]2(C)Oc3c(C)c(O)c4c(c3C2=O)C2=NC3(CCN(c5ccccc5)CC3)NC2=C(NC(=O)/C(C)=C\C=C\[C@H](C)[C@H](O)[C@@H](C)[C@@H](O)[C@@H](C)[C@H](OC(C)=O)[C@@H]1C)C4=O`, the MIC with Acinetobacter baumannii [3] worked out at 0.125 µg/mL (≈ 0.144 µM). Further, the “fold change (FC)” value with Staphylococcus aureus [12] worked out at 2.
Turning to `CO[C@H]1/C=C/O[C@@]2(C)Oc3c(C)c(O)c4c(c3C2=O)C2=NC3(CCN(C5CCCCC5)CC3)NC2=C(NC(=O)/C(C)=C\C=C\[C@H](C)[C@H](O)[C@@H](C)[C@@H](O)[C@@H](C)[C@H](OC(C)=O)[C@@H]1C)C4=O`, the minimum inhibitory concentration (MIC) in the data set with Acinetobacter baumannii [3] was 0.016 µg/mL (≈ 0.0183 µM). Moreover, the “fold change (FC)” value in the data set on Staphylococcus aureus [12] was found to be 2.
Regarding `CO[C@H]1/C=C/O[C@@]2(C)Oc3c(C)c(O)c4c(c3C2=O)C2=NC3(CCNCC3)NC2=C(NC(=O)/C(C)=C\C=C\[C@H](C)[C@H](O)[C@@H](C)[C@@H](O)[C@@H](C)[C@H](OC(C)=O)[C@@H]1C)C4=O`, in [1], the Drug uptake turned out to be 0.47 pmol. The MIC was 1 µg/mL (≈ 1.26 µM) in the data set on Acinetobacter baumannii [2], 0.25 µg/mL (≈ 0.316 µM) in the data set with Acinetobacter baumannii [3], 1 µg/mL (≈ 1.26 µM) with Acinetobacter baumannii [6] and 0.5 µg/mL (≈ 0.632 µM) with Acinetobacter baumannii [7]. The compound also gave a half-maximal inhibitory concentration (IC50) in [4] of 0.05 µg/mL (≈ 0.0632 µM). In the data set on Staphylococcus aureus [12], the “fold change (FC)” value was found to be 2. Moreover, in the data set on Acinetobacter baumannii [5], the 1/MIC was 4 L/mg.
